This is one part of a sample in which hits are shown more often than they occur.
KDM4C inh – inhibitors of GASC-1 (KDM4C) histone demethylase, primary screen, biochemical, single concentration HTS | Lysine-specific demethylase 4C (Homo sapiens), Q9H3R0 | GST-KDM4C 2-372, H3K9me3 peptide, LANCE TR-FRET | inhibition, % at 12.5 µM | 96,000 tested, 0.15% active;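 active means mean replicate inhibition above about 25%, with at least 55% of replicates also reaching it, limit read from the data, passing the limit was not always enough; inconclusive means only one of those two conditions met; inactive means neither condition met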
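Material: GST-tagged GASC-1 (JMJD2C) catalytic fragment, aa 2-372. Input: enzyme final amount 10 nM. Medium: HEPES buffer, pH 7.5, plus ascorbate. Reagent: H3K9me3 peptide substrate, Fe(II), 2-oxoglutarate. Doses: single dose. Times: reaction 30 min RT, detection step 1 h RT. Measured by: LANCE TR-FRET. Evaluation: Fall in 671/618 emission ratio as inhibition.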
IDH1 R132H inh – inhibitors of IDH1 R132H reductase, primary screen, biochemical, plate reader, single point; inhibition, % at 10 µM; diaphorase/resazurin fluorescence, 60 min; AID 624101, 2012; 70,000 tested, 0.18% active; Isocitrate dehydrogenase [NADP] cytoplasmic (Homo sapiens), O75874; in the data active means inhibition above about 34%; inconclusive means no clear call, values can overlap the other calls; inactive means below about 11%;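 further: 0% = DMSO and 100% = no enzyme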
Target sequence (O75874 whole entry R132H): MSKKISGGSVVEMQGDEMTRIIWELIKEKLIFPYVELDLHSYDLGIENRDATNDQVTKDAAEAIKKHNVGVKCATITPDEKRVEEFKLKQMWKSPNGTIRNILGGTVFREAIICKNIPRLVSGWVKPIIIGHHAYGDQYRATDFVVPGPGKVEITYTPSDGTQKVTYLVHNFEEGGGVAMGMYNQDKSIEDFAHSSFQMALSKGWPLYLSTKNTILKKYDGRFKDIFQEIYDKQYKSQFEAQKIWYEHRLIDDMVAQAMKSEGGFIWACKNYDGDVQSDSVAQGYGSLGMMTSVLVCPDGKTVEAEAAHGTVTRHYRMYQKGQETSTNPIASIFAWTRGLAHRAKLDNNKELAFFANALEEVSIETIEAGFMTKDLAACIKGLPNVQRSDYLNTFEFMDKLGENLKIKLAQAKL
T cruzi growth-1 – T. cruzi intracellular proliferation inhibitors, primary screen, cell-based, beta-gal Tulahuen parasites, NIH3T3 host, luminescence. T. cruzi beta-gal in NIH3T3, GalScreen luminescence, 90 h. inhibition, % at 8.34 µM. 77,000 tested, 5.9% active;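 active means mean inhibition above about 93%, with at least 55% of replicates each passing it, limit read from the data, passing the limit was not always enough; inconclusive means only one of those two conditions holds; inactive means neither condition holds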
T cruzi growth-2 – T. cruzi intracellular proliferation inhibitors, confirmation, cell-based, NIH3T3 host, beta-gal parasite, luminescence, cherry-pick | inhibition, % at 8.35 µM | T. cruzi beta-gal in NIH3T3, GalScreen luminescence, 90 h | AID 651739, 2012 | shares compounds with T cruzi growth-1 | 5,600 tested, 72% active;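 active means mean replicate inhibition above about 95% and at least 55% of replicates individually reaching it, limit read from the data; inconclusive means only one of the two criteria is met; inactive means neither criterion is met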
T cruzi growth-3 – inhibitors of intracellular T. cruzi replication, confirmation, NIH3T3 host cells, beta-gal parasites, cherry-pick, set 2; shares compounds with T cruzi growth-1; T. cruzi beta-gal in NIH3T3, GalScreen luminescence, 90 h; inhibition, % at 2.09 µM; 5,600 tested, 21% active; AID 651740, 2012;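 active means mean inhibition above about 95%, with at least 55% of replicates also reaching it, limit read from the data; inconclusive means meets just one of the two conditions; inactive means meets neither condition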;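 further: plate controls were neutral control median for no effect and positive control median for full effect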
3T3 cytotox – cytotoxicity in mouse NIH/3T3 fibroblasts, confirmation, cytotoxicity control for T. cruzi proliferation inhibitor project, cell-based, cherry-pick, single point; shares compounds with T cruzi growth-1; NIH/3T3 viability, CellTiter-Glo ATP luminescence, 90 h; cytotoxicity (signal decrease), % at 8.35 µM; 5,600 tested, 14% active;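 active means mean signal decrease across replicates above about 35% based on untreated-well scatter, with enough replicates individually passing, limit read from the data; inconclusive means no rule stated though some were filed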;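 further: 0% = median of neutral control wells and 100% = median of positive control wells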
NIH3T3 tox 2 – NIH/3T3 fibroblast cytotoxicity, confirmation, cytotoxicity control, cell-based, cherry-pick, single point, set 2 | shares compounds with T cruzi growth-1 | NIH/3T3 viability, CellTiter-Glo ATP luminescence, 90 h | inhibition, % at 24.9 µM | 5,600 tested, 56% active;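 active means mean loss of cell viability signal at or above a set limit, and enough replicates individually reaching it; inconclusive means meets only the mean limit or only the replicate share; inactive means meets neither condition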;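 further: 0% = median of neutral control wells and 100% = median of positive control wells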
Starred values were filed as active, the others as inactive; ? = inconclusive; . = not tested or not shown.

SMILES | KDM4C inh | IDH1 R132H inh | T cruzi growth-1 | T cruzi growth-2 | T cruzi growth-3 | 3T3 cytotox | NIH3T3 tox 2
CCCn1nnc(NC(=O)COc2ccc(C)cc2C)n1 | . | 0 | . | . | . | . | .
COc1cccc(C#Cc2cnc3c(c2)C(=O)N([C@H](C)CO)C[C@H](C)[C@@H](CN(C)C(C)=O)O3)c1 | -3 | 0 | -7 | . | . | . | .
CN(C)C(=O)C[C@@H]1CC[C@@H]2[C@H](COC[C@H](O)CN2C(=O)c2ccncc2)O1 | -1 | . | 18 | . | . | . | .
C[C@@H]1CCCCO[C@H](CN(C)S(=O)(=O)c2ccccc2)[C@H](C)CN([C@@H](C)CO)C(=O)c2cc(NC(=O)Nc3ccc(C(F)(F)F)cc3)ccc2O1 | 1 | 3 | 107* | 96* | 111* | -1 | 14
C[C@H](CO)N1C[C@H](C)[C@@H](CN(C)S(=O)(=O)c2cccs2)Oc2ccc(NC(=O)CCCCCC(=O)Nc3ccccc3N)cc2C1=O | 0 | . | -40 | . | . | . | .
C[C@@H]1CN([C@@H](C)CO)S(=O)(=O)c2ccc(C#CC3CCCC3)cc2O[C@H]1CN(C)C(=O)c1cccc(F)c1 | -2 | . | 120* | 91 | 100* | 41* | 106*
C[C@H]1CN([C@@H](C)CO)S(=O)(=O)c2ccc(C#CC3CC3)cc2O[C@H]1CN(C)C(=O)c1ccncc1 | 2 | 0 | 110* | 96* | 81 | 13 | 30*
COc1ccc(CN(C)C[C@@H]2OCCCC[C@H](C)Oc3ccc(NC(=O)C4CCCCC4)cc3C(=O)N([C@@H](C)CO)C[C@H]2C)cc1 | -1 | 1 | 80 | . | . | . | .
C[C@H](CO)N1C[C@H](C)[C@H](CN(C)Cc2cccnc2)Oc2cc(-c3cccnc3)ccc2S1(=O)=O | 0 | . | 5 | . | . | . | .
CC(C)C#Cc1ccc([C@H]2[C@@H](CO)N3CCCCN(C(=O)Nc4ccccc4)C[C@@H]23)cc1 | 0 | . | 113* | 107* | 67 | 41* | 34*
COc1ccc(-c2nn(C)c(=O)c3ccccc23)cc1CNC(=O)Nc1ccccc1 | . | 0 | . | . | . | . | .
C[C@H]1CN([C@@H](C)CO)C(=O)Cc2cc(NC(=O)Cc3ccccc3)ccc2O[C@H]1CN(C)Cc1ccc(Cl)c(Cl)c1 | 8 | -3 | ? | 100* | 59 | 21 | 105*
C[C@@H]1CN([C@@H](C)CO)C(=O)c2cc(NC(=O)Cc3ccccc3)ccc2O[C@@H](C)CCCCO[C@H]1CN(C)CC1CCCCC1 | -1 | . | 116* | 109* | 59 | 1 | 58*
COc1ccc(S(=O)(=O)N2C[C@H](O)COC[C@H]3O[C@H](CC(=O)NCc4ccc(Cl)c(Cl)c4)CC[C@@H]32)cc1 | 14 | . | ? | 84 | 5 | 12 | 44*
C[C@@H](NC(=O)C[C@@H]1C=C[C@H](NC(=O)C2CCOCC2)[C@H](CO)O1)c1ccccc1 | 1 | 0 | 18 | . | . | . | .
C[C@@H]1CN([C@@H](C)CO)C(=O)c2cc(NC(=O)Cn3cnnn3)ccc2O[C@@H]1CN(C)C(=O)Nc1ccc(C(F)(F)F)cc1 | 8 | 1 | -91 | . | . | . | .
COc1ccc(NC(=O)Nc2ccc3c(c2)C(=O)N([C@@H](C)CO)C[C@@H](C)[C@H](CN(C)Cc2ccncc2)OCCCC[C@H](C)O3)cc1 | 1 | 2 | 69 | . | . | . | .
C[C@H](CO)N1C[C@H](C)[C@H](CN(C)CC2CCCCC2)OCCCC[C@H](C)Oc2ccc(NC(=O)Nc3ccccc3)cc2C1=O | 1 | 5 | ? | 98* | 60 | 13 | 105*
Cc1ccc(S(=O)(=O)N2CC[C@@H]3[C@@H](CO)N(C)c4ccc(-c5cccc(C#N)c5)cc4[C@@H]32)cc1 | -19 | . | 93 | . | . | . | .
C[C@@H]1CCCCO[C@H](CN(C)C(=O)CCCN(C)C)[C@@H](C)CN([C@H](C)CO)C(=O)c2cc(NC(=O)Nc3ccc(C(F)(F)F)cc3)ccc2O1 | 0 | 2 | 79 | . | . | . | .
Cc1noc(C)c1NC(=O)N(C)C[C@@H]1Oc2ccc(NC(=O)Cc3cn(C)c4ccccc34)cc2C(=O)N([C@@H](C)CO)C[C@H]1C | -3 | -30 | -162 | . | . | . | .
CC1CCCCN1Cc1nc(N)nc(Nc2ccc3c(c2)OCCO3)n1 (stereo not given) | . | 0 | . | . | . | . | .
COc1ccc(S(=O)(=O)Nc2ccc3c(c2)C(=O)N([C@@H](C)CO)C[C@H](C)[C@@H](CN(C)C(=O)C2CCCCC2)OCCCC[C@@H](C)O3)cc1 | 17 | -1 | -36 | . | . | . | .
COc1ccc(C#Cc2ccc3c(c2)O[C@H](CN(C)C(=O)NC2CCCCC2)[C@@H](C)CN([C@@H](C)CO)S3(=O)=O)cc1 | -6 | 1 | ? | 109* | 107* | 8 | 64*
C/C=C/c1ccc([C@@H]2[C@@H](CO)N(C(=O)NCCC)[C@H]2CNC(=O)C2CC2)cc1 | -3 | . | 16 | . | . | . | .
SMILES | KDM4C inh | IDH1 R132H inh | T cruzi growth-1 | T cruzi growth-2 | T cruzi growth-3 | 3T3 cytotox | NIH3T3 tox 2
C[C@H]1CN([C@@H](C)CO)C(=O)c2cc(C#CCN(C)C)cnc2O[C@H]1CN(C)S(=O)(=O)c1ccccc1 | 3 | 2 | -16 | . | . | . | .
C[C@@H]1CN([C@@H](C)CO)C(=O)c2cc(NC(=O)Cc3ccccc3)ccc2O[C@@H]1CN(C)Cc1ccc(-c2ccccc2)cc1 | 0 | . | ? | 111* | 59 | 12 | 95*
N#CC(C(=O)NCc1ccco1)c1ccccc1 (stereo not given) | . | 0 | . | . | . | . | .
Cc1noc(C)c1NC(=O)N(C)C[C@@H]1Oc2c(NS(=O)(=O)c3c(C)noc3C)cccc2C(=O)N([C@H](C)CO)C[C@@H]1C | 0 | -1 | 102* | 102* | 10 | 13 | -3
CC(C)CC#Cc1ccc2c(c1)O[C@H](CN(C)Cc1cncnc1)[C@@H](C)CN([C@@H](C)CO)S2(=O)=O | 1 | -1 | 111* | 101* | 101* | ? | 98*
COCC(=O)Nc1ccc2c(c1)OC[C@H](C)N(C(=O)COC)C[C@H](C)[C@@H](OC)CN(C)C2=O | -1 | . | . | . | . | . | .
O=C(C1CCCC1)N1CCCCN2[C@H](CO)[C@H](c3ccc(-c4ccncc4)cc3)[C@H]2C1 | . | . | 87 | . | . | . | .
C/C=C/c1ccc2c(c1)O[C@@H](CN(C)C(=O)Nc1ccc(F)cc1)[C@@H](C)CN([C@H](C)CO)S2(=O)=O | -1 | 0 | 6 | . | . | . | .

Compound activity (PubChem BioAssay)
